Results as given in ChEMBL document CHEMBL4261600 (Eur J Med Chem, 2018).

Assays:
[1] = system: Hepatocyte growth factor receptor (Homo sapiens), P08581 [M1250T]; assay: Binding affinity to human partial length MET M1250T mutant (D1010 to S1367 residues) expressed in bacterial expression system assessed as remaining unbound target protein level at 1000 nM by Kinomescan method relative to control
Procedure, shortened: (§1)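 KINOMEscan competition-binding profiling across the panel of 468 kinases and mutants, with inhibitor tested at 1 μM. Binding is expressed as percent of control, with DMSO as the reference control.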

[2] = molecular target: Serine/threonine-protein kinase Nek2 (Homo sapiens) (UniProt P51955); assay: Binding affinity to wild-type human partial length NEK2 (M1 to K309 residues) expressed in bacterial expression system assessed as remaining unbound target protein level at 1000 nM by Kinomescan method relative to control
CDK9/Cyclin K = CDK9/Cyclin K (Homo sapiens, UniProt P50750); assay: Inhibition of CDK9/Cyclin K (unknown origin) using PDKtide as substrate incubated at 37 degreeC for 1 hr followed by incubation at room temperature for 5 mins by ADP-Glo reagent based luminescence assay; format: protein-complex assay
CDK9/Cyclin K, sequence (P50750 whole entry, the tested form may be a part): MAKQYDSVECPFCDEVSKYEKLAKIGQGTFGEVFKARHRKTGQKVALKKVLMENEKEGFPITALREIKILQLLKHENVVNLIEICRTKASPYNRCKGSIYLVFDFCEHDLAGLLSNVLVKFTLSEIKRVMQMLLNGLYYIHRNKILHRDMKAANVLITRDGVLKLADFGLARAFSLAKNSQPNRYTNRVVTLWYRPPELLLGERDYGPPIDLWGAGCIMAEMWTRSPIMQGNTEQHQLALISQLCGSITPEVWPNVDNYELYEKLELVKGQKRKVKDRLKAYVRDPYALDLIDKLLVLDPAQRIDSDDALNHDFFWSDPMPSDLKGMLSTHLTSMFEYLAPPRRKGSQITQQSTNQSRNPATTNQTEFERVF
CDK9/Cyclin K, sequence (O75909 whole entry, further chain, the tested form may be a part): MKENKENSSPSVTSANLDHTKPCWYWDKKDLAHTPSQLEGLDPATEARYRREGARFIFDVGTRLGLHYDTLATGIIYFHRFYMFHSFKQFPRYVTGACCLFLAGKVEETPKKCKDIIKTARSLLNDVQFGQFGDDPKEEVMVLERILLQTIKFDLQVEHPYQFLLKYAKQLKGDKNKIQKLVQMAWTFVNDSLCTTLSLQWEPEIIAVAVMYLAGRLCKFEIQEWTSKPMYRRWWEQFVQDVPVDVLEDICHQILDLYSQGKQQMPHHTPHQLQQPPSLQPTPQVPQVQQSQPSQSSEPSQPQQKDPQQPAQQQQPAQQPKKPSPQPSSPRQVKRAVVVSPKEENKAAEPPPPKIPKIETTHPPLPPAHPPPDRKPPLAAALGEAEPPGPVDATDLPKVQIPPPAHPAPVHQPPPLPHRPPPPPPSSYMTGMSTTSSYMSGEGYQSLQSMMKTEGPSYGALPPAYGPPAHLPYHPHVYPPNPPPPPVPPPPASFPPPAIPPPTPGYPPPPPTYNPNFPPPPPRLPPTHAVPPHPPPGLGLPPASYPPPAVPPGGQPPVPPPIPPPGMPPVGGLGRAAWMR

[3] = system: Mast/stem cell growth factor receptor Kit (Homo sapiens), P10721 [V559D,V654A]; assay: Binding affinity to human partial length KIT V559D/V654A double mutant (Y545 to D952 residues) expressed in bacterial expression system assessed as remaining unbound target protein level at 1000 nM by Kinomescan method relative to control; procedure, shortened: as §1
Mast/stem cell growth factor receptor Kit (Homo sapiens), P10721 [V559D,V654A], sequence (P10721 whole entry V559D/V654A, the tested form may be a part): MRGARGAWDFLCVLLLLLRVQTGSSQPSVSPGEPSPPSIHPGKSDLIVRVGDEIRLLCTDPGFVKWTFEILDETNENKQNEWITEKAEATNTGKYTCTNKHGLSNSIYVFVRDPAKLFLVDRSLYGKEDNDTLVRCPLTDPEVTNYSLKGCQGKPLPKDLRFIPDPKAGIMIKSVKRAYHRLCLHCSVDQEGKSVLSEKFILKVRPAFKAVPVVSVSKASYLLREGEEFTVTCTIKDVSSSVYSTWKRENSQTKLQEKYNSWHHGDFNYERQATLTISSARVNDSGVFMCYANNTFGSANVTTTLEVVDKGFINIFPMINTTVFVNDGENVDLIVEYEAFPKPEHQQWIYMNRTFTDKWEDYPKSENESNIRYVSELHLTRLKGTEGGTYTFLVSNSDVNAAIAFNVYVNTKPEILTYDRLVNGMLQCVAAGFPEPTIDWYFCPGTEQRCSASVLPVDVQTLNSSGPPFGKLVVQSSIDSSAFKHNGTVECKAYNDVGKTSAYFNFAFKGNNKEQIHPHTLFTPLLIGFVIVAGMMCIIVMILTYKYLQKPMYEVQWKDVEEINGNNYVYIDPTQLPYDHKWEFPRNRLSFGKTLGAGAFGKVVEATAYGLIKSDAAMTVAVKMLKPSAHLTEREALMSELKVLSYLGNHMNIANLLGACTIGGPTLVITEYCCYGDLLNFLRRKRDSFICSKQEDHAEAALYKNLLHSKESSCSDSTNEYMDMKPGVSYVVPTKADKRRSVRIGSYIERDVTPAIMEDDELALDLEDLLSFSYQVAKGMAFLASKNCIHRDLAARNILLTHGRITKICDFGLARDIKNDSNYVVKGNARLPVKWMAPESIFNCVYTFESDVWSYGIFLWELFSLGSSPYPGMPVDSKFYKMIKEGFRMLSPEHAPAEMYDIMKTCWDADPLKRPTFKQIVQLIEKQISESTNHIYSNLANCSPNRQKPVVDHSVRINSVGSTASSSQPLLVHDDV

[4] = molecular target: Phosphatidylinositol 4-phosphate 5-kinase type-1 gamma (Homo sapiens) (UniProt O60331); assay: Binding affinity to wild-type human partial length PIP5K1C (M1 to T668 residues) expressed in mammalian expression system assessed as remaining unbound target protein level at 1000 nM by Kinomescan method relative to control
[5] = molecular target: Ribosomal protein S6 kinase beta-1 (Homo sapiens) (UniProt P23443); assay: Binding affinity to wild-type human partial length S6K1 (M1 to S421 residues) expressed in mammalian expression system assessed as remaining unbound target protein level at 1000 nM by Kinomescan method relative to control
[6] = molecular target: Cyclin-dependent kinase 11A (Homo sapiens) (UniProt Q9UQ88); assay: Binding affinity to wild-type human partial length CDC2L2 (D391 to K730 residues) expressed in bacterial expression system assessed as remaining unbound target protein level at 1000 nM by Kinomescan method relative to control
Procedure, shortened: (§2)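 Profiled in a KINOMEscan binding panel with the inhibitor at a single concentration of 1 μM. Binding to each kinase was read out as percent of control, relative to a DMSO control. Strong binders were defined as those with a percent control value below 1.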

[7] = molecular target: Serine/threonine-protein kinase PLK2 (Homo sapiens) (UniProt Q9NYY3); assay: Binding affinity to wild-type human partial length PLK2 (H58 to F354 residues) expressed in mammalian expression system assessed as remaining unbound target protein level at 1000 nM by Kinomescan method relative to control
[8] = molecular target: Cyclin-dependent kinase 18 (Homo sapiens) (UniProt Q07002); assay: Binding affinity to wild-type human full length PCTK3 (M3 to F474 residues) expressed in bacterial expression system assessed as remaining unbound target protein level at 1000 nM by Kinomescan method relative to control
Cyclin-dependent kinase 18 (Homo sapiens), sequence (Q07002 whole entry, the tested form may be a part): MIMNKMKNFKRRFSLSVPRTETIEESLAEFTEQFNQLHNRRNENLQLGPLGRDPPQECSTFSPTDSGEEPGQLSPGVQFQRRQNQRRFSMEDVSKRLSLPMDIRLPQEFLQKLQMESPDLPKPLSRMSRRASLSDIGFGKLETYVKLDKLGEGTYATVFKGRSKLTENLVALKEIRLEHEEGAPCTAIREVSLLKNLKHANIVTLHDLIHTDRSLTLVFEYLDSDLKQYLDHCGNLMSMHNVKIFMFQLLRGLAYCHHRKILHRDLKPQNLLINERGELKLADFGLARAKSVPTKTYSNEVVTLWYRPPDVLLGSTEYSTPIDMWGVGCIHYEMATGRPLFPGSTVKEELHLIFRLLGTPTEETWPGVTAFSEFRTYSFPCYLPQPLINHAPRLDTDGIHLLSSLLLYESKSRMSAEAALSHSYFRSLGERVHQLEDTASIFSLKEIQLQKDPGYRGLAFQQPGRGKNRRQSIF
Procedure, shortened: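 KINOMEscan competition binding profile across a panel of 468 kinases and mutants, with the inhibitor tested at a single concentration of 1 μM. Binding is reported as percent of control, meaning signal relative to a DMSO control.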

[9] = molecular target: Bone morphogenetic protein receptor type-2 (Homo sapiens) (UniProt Q13873); assay: Binding affinity to wild-type human partial length BMPR2 (R179 to Q526 residues) expressed in mammalian expression system assessed as remaining unbound target protein level at 1000 nM by Kinomescan method relative to control; procedure, shortened: as §2
Bone morphogenetic protein receptor type-2 (Homo sapiens), sequence (Q13873 whole entry, the tested form may be a part): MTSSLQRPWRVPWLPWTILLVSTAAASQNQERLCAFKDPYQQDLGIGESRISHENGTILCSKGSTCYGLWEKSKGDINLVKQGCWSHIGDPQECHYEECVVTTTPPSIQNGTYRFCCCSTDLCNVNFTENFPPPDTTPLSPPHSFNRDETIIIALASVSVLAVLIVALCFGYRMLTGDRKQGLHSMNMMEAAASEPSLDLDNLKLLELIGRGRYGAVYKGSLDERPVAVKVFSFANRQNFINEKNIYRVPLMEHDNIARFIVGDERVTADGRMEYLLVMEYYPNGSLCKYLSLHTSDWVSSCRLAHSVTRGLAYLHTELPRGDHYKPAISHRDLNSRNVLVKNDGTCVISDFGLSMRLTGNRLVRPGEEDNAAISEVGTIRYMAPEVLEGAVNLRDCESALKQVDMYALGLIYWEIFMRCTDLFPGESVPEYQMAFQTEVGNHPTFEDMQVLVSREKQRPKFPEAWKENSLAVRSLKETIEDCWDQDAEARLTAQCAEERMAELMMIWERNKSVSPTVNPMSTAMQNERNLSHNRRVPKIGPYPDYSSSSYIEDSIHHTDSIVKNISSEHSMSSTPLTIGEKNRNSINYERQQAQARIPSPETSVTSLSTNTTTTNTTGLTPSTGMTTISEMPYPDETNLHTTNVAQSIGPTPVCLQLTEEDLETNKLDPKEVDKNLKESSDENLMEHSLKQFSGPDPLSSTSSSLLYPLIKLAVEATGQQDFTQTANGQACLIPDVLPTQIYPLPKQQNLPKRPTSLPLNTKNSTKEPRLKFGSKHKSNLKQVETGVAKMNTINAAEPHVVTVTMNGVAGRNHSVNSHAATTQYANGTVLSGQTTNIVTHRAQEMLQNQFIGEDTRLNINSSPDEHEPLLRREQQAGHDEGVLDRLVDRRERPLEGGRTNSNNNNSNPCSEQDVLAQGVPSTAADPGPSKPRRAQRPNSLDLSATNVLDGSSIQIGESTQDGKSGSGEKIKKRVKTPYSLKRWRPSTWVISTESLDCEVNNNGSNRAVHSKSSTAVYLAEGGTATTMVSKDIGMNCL

[10] = molecular target: Myosin light chain kinase (Homo sapiens) (UniProt Q32MK0); assay: Binding affinity to wild-type human partial length MLCK (D488 to K800 residues) expressed in bacterial expression system assessed as remaining unbound target protein level at 1000 nM by Kinomescan method relative to control
[11] = AUC (0 to t) in mouse at 3 mg/kg, iv by LC-MS/MS analysis; format: ADME, organism-based; conditions: in vivo
Procedure, shortened: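 Non-compartmental PK. Male SD rats 190-210 g, mice and beagle dogs acclimatized one week, fasted 12 h with water, split into iv and po groups (mice 48, rats 6, dogs 6). iv 3/3/2 mg/kg (mice/rats/dogs); po 10/20/10 mg/kg; vehicle DMSO in 5% glucose water. Blood at 2 or 5 to 720 min; plasma protein-precipitated with methanol, caffeine internal standard, LC-MS/MS.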

Homo sapiens [12] = species on record: Homo sapiens; assay: Induction of apoptosis in human MEC1 cells assessed as decrease in MCL-1 level after 2 hrs by immunoblotting analysis; format: functional, cell-based
[13] = Tmax in mouse at 3 mg/kg, iv by LC-MS/MS analysis; format: ADME, organism-based; conditions: in vivo
[14] = molecular target: Tyrosine-protein kinase ABL1 (Homo sapiens) (UniProt P00519); assay: Binding affinity to wild-type human non-phosphorylated ABL1 (S229 to K512 residues) expressed in mammalian expression system assessed as remaining unbound target protein level at 1000 nM by Kinomescan method relative to control; procedure, shortened: as §2
[15] = system: Epidermal growth factor receptor (Homo sapiens), P00533 [UNDEFINED MUTATION]; assay: Binding affinity to human partial length EGFR L747-S752del/P753S mutant expressed in bacterial expression system assessed as remaining unbound target protein level at 1000 nM by Kinomescan method relative to control; procedure, shortened: as §1
Epidermal growth factor receptor (Homo sapiens), P00533 [UNDEFINED MUTATION], sequence (P00533 whole entry, looked up, stated change not applied, the tested form may be a part): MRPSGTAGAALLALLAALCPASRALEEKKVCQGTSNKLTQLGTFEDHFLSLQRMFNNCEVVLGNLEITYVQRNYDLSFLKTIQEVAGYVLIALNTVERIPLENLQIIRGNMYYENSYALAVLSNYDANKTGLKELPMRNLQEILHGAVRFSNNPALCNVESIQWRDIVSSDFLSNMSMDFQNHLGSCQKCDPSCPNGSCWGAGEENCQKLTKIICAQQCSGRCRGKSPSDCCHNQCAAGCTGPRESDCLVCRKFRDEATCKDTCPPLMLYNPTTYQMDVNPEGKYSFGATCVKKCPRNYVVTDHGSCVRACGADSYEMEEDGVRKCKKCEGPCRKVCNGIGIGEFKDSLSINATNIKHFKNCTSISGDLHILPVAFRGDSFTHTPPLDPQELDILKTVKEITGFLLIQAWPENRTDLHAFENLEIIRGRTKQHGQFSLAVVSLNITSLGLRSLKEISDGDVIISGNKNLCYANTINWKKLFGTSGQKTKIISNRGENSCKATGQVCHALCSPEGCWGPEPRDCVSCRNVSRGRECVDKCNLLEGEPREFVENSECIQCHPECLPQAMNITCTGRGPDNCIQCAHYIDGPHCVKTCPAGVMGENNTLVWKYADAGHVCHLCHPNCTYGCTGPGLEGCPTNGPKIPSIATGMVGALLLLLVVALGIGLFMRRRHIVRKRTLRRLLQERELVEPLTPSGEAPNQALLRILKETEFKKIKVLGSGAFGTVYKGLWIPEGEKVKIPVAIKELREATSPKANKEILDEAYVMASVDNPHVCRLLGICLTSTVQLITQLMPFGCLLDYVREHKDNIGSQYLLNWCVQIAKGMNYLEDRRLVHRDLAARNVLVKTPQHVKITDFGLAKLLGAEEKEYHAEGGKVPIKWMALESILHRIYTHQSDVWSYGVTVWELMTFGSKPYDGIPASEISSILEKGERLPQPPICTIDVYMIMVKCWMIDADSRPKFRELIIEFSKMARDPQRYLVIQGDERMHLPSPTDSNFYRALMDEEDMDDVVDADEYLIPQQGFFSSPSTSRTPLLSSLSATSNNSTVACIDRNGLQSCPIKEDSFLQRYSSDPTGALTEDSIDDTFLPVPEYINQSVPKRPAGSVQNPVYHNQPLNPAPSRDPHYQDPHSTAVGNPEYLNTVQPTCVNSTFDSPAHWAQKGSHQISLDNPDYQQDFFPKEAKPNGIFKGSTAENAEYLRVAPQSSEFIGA

[16] = molecular target: Cyclin-dependent kinase 11B (Homo sapiens, UniProt P21127); assay: Binding affinity to wild-type human partial length CDC2L1 (P353 to G692 residues) expressed in bacterial expression system assessed as remaining unbound target protein level at 1000 nM by Kinomescan method relative to control; procedure, shortened: as §2
Homo sapiens [17] = species on record: Homo sapiens; assay: Induction of apoptosis in human MEC1 cells assessed as decrease in c-MYC level after 2 hrs by immunoblotting analysis; format: functional, cell-based
[18] = molecular target: Receptor tyrosine-protein kinase erbB-4 (Homo sapiens) (UniProt Q15303); assay: Binding affinity to wild-type human partial length ERBB4 (L690 to K994 residues) expressed in bacterial expression system assessed as remaining unbound target protein level at 1000 nM by Kinomescan method relative to control
[19] = system: Epidermal growth factor receptor (Homo sapiens), P00533 [UNDEFINED MUTATION]; assay: Binding affinity to human partial length EGFR L747-E749del/A750P mutant expressed in bacterial expression system assessed as remaining unbound target protein level at 1000 nM by Kinomescan method relative to control; procedure, shortened: as §1
[20] = system: Receptor-type tyrosine-protein kinase FLT3 (Homo sapiens), P36888 [K663Q]; assay: Binding affinity to human partial length FLT3 K663Q mutant (V592 to Y969 residues) expressed in bacterial expression system assessed as remaining unbound target protein level at 1000 nM by Kinomescan method relative to control; procedure, shortened: as §1
[21] = molecular target: Serine/threonine-protein kinase PAK 6 (Homo sapiens) (UniProt Q9NQU5); assay: Binding affinity to wild-type human partial length PAK6 (N298 to C681 residues) expressed in bacterial expression system assessed as remaining unbound target protein level at 1000 nM by Kinomescan method relative to control

Molecule `COCCN[C@H]1CC[C@H](Nc2cc(-c3csc(NCC4(C#N)CCOCC4)n3)c(Cl)cn2)CC1` has an Activity [1] of 100%, an Activity [2] of 100% and an IC50 (CDK9/Cyclin K) of 6 nM. The Activity [3] was 100%, the Activity [4] was 100% and the Activity [5] was 95%. The Activity [6] was 90%, the Activity [7] was 100% and the Activity [8] was 49%. The Activity [9] was 100%, the Activity [10] was 100% and the AUC(0-t) [11] was 393 ng·h/mL. For the same molecule, the Activity (Homo sapiens [12]) was “Dose-dependent effect”, the Tmax [13] was 4.98 min and the Activity [14] was 100%. For the same molecule, the Activity [15] was 79%, the Activity [16] was 93% and the Activity (Homo sapiens [17]) was “Dose-dependent effect”. For the same molecule, the Activity [18] was 85%, the Activity [19] was 92% and the Activity [20] was 97%. For the same molecule, the Activity [21] was 92%.
